SMILES strings stand for the structures.

Data set [1] relates to 3D7 strain of P. falciparum. Nature of the data set: In vitro antimalarial activity versus 3D7 Plasmodium falciparum. It counts as cell-based. The following applies: 3D7, read-out: IC50 (nM) 3D7 ± SD, 3D7 strain of P. falciparum.
Data set [2] in a line: Human liver microsomal incubations. The format is in vitro ADME. Summed up:
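Test compound at 1 µM incubated with human liver microsomes (1 mg/mL) plus NADPH; samples taken at 0, 10, 30 and 60 min; parent compound remaining measured.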

A short description of data set [3]: In vivo pharmacokinetic parameters. The settings on record: parent 8b in rat after oral administration of the 8b salt, 20 mg/kg. The procedure, abridged:
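Rats dosed orally at 20 mg/kg with the test form; parent compound measured in plasma. Parameters derived: Cmax, Tmax, half-life, volume of distribution, AUC0-t and calculated total clearance (ClT).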

With `O=c1c(CO)c(-c2ccc(-c3ccc(OC(F)(F)F)cc3)nc2)[nH]c2ccccc12` [compound 22], the IC50 in data set [1] amounted to 987 nM.

As to `Cc1c(-c2ccc(-c3ccc(OC(F)(F)F)cc3)nc2)[nH]c2ccccc2c1=O` [8b], the “parent compound present after 60 min incubation” value in data set [2] (1 μM, human liver microsomes 1 mg/mL, NADPH, 60 min) is “Greater than 60%”. This compound registered a CLint scaled at 1 µM in data set [2] (human, liver microsomes) of 1.78 mL/min/kg. The ClT in data set [3] was 4.605 mL/min/kg. On to `CCOC(=O)c1c(-c2ccc(-c3ccc(OC(F)(F)F)cc3)nc2)[nH]c2ccccc2c1=O` [compound 21], for which the half-maximal inhibitory concentration (IC50) in data set [1] turned out to be 103 nM.

By IC50 is commonly meant the concentration at which inhibition is half-maximal. In general, CLint scaled refers to the rate of metabolic loss divided by the concentration. A low value points to slow turnover.

Source of the values: paper PMC3351724 (Journal of Medicinal Chemistry, 2012).
